This note sets out measurements from ChEMBL document CHEMBL4371041, “Synthesis and evaluation of thieno[3,2-d]pyrimidine derivatives as novel FMS inhibitors” (Bioorg Med Chem Lett, 2019).

Data set [1] concerns the target Aurora kinase B/Inner centromere protein (Homo sapiens) (UniProt Q96GD4+Q9NQS7). Put plainly: Inhibition of recombinant human full length C-terminal His6-tagged Aurora B/N-terminal GST-tagged INCENP (821 to end residues) expressed in baculovirus infected Sf21 insect cells at 1 uM in presence of [gamma-33P]-ATP or [gamma-32P]-ATP relative to control.
Data set [2] can be described thus: AUC (0 to 7 hrs) in CD-1 mouse at 3 mg/kg, iv. The class given is ADME, organism-based. Particulars: in vivo. The arrangement: dose 3 mg/kg, time < 7 hr, route intravenous.
The test system of data set [3] is RAF proto-oncogene serine/threonine-protein kinase (Homo sapiens), P04049 [Y340D,Y341D]. The experiment in a line: Inhibition of recombinant human N-terminal GST-tagged c-RAF Y340D/Y341D double mutant (306 to 648 residues) expressed in baculovirus infected Sf21 insect cells at 1 uM using MEK1(K97R) as substrate in presence of [gamma-33P]-ATP or [gamma-32P]-ATP relative to control.

In data set [4] the target is High affinity nerve growth factor receptor (Homo sapiens) (UniProt P04629). The experiment in a line: Inhibition of recombinant human N-terminal His6-tagged TrkA (440 to end residues) expressed in baculovirus infected Sf21 insect cells at 1 uM using KKKSPGEYVNIEFG as substrate in presence of [gamma-33P]-ATP or [gamma-32P]-ATP relative to control.
The nature of data set [5]: Half life in CD-1 mouse at 10 mg/kg, po. Type of data set: ADME, organism-based. Particulars: in vivo.
The target of data set [6] is Cytochrome P450 3A4 (Homo sapiens, UniProt P08684). Put plainly: Inhibition of CYP3A4 in human liver microsomes by LC-MS/MS analysis. Type of data set: ADME. The gist of the method: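 Reversible CYP inhibition measured in human liver microsomes; metabolite formation quantified by LC/MS/MS.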
Background: Liver microsomes are vesicles of endoplasmic reticulum, rich in cytochrome P450 enzymes.

In data set [7] the target is Insulin-like growth factor 1 receptor (Homo sapiens) (UniProt P08069). Put plainly: Inhibition of Mg/ATP-autoactivated recombinant human N-terminal His6-tagged IGFR1 (959 to end residues) expressed in baculovirus infected Sf21 insect cells at 1 uM in presence of [gamma-33P]-ATP or [gamma-32P]-ATP relative to control.

A word on the inhibition: it is the drop in the measured response relative to a control, in per cent. One may read the AUC(0-t) as exposure summed from dosing to a finite time, without extrapolation to infinity. A higher AUC(0-t) goes with high exposure. Broadly, the half-life is the time needed for the level to fall by half in the phase considered. Low values mean rapid decline, high ones slow decline. Broadly, the IC50 is the concentration that gives 50% inhibition. A higher IC50 goes with lower potency.

Chain of Cytochrome P450 3A4 (P08684 whole entry): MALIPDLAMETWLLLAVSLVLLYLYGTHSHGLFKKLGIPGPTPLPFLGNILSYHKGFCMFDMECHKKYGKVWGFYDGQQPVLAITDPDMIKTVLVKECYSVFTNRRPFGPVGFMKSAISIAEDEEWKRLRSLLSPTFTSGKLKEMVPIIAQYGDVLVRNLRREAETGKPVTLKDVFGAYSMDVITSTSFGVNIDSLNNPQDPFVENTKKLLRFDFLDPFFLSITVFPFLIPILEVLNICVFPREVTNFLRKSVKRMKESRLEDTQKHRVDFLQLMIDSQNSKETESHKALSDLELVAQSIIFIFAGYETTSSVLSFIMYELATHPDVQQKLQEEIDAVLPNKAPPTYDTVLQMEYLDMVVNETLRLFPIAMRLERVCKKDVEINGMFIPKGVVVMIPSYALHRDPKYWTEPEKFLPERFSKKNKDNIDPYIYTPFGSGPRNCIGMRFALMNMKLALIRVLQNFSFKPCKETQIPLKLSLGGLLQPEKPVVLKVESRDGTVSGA
Chain of High affinity nerve growth factor receptor (Homo sapiens) (P04629 33-796 limits assumed): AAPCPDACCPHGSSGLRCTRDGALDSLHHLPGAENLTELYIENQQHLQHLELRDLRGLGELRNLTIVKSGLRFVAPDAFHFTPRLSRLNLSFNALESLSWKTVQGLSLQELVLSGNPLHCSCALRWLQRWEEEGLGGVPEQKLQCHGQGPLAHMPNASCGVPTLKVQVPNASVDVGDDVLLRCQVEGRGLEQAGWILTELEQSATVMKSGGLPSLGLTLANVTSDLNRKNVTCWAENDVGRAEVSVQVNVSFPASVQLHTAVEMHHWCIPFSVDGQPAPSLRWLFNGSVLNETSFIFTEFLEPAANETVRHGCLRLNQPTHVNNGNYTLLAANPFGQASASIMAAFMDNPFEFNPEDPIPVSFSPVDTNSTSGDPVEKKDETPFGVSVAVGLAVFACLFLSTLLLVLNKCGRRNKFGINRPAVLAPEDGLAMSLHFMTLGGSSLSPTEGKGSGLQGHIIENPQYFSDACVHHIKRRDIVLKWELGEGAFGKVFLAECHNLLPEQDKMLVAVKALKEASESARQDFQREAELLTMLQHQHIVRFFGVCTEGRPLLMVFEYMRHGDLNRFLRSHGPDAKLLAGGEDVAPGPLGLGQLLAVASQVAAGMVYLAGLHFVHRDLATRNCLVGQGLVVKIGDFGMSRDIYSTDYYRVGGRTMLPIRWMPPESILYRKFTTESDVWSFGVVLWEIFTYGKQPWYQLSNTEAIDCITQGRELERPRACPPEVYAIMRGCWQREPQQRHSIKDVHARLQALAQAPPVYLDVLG
Chain of Insulin-like growth factor 1 receptor (Homo sapiens) (P08069 31-736 limits assumed): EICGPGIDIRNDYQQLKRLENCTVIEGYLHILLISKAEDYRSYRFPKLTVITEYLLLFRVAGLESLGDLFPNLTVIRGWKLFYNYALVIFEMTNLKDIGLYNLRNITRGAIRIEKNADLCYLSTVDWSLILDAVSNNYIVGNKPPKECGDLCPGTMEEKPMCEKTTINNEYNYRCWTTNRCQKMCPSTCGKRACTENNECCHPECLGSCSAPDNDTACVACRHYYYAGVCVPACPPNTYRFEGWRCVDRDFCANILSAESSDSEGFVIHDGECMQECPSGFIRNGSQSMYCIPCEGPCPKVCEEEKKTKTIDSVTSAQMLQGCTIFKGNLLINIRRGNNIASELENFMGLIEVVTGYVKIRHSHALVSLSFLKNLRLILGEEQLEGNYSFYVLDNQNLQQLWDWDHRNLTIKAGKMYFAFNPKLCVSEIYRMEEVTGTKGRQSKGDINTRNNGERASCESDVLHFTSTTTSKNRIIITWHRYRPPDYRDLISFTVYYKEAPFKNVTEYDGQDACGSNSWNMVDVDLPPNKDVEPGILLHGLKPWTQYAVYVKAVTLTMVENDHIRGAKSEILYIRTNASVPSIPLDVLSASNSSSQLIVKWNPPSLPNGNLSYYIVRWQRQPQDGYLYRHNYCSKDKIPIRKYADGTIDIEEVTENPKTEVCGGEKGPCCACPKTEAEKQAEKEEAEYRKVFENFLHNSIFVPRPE
Chain of Insulin-like growth factor 1 receptor (Homo sapiens) (P08069 741-1367 limits assumed): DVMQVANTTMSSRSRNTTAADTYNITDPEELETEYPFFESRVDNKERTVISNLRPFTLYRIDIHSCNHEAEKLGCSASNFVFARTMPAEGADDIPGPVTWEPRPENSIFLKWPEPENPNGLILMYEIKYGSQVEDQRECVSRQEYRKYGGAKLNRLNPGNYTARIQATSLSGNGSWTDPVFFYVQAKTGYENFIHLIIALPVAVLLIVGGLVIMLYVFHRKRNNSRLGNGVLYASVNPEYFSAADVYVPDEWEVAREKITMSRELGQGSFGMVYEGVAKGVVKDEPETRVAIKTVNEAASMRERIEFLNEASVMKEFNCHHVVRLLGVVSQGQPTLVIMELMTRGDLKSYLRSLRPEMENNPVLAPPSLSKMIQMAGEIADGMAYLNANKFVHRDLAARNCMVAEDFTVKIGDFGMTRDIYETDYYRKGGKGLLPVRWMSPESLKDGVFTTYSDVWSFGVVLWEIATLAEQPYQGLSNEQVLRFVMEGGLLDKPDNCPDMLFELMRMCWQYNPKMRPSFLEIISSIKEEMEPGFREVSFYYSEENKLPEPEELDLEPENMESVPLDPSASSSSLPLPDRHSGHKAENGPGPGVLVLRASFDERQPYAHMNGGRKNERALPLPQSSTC
Chain of RAF proto-oncogene serine/threonine-protein kinase (Homo sapiens), P04049 [Y340D,Y341D] (P04049 whole entry Y340D/Y341D, the tested form may be a part): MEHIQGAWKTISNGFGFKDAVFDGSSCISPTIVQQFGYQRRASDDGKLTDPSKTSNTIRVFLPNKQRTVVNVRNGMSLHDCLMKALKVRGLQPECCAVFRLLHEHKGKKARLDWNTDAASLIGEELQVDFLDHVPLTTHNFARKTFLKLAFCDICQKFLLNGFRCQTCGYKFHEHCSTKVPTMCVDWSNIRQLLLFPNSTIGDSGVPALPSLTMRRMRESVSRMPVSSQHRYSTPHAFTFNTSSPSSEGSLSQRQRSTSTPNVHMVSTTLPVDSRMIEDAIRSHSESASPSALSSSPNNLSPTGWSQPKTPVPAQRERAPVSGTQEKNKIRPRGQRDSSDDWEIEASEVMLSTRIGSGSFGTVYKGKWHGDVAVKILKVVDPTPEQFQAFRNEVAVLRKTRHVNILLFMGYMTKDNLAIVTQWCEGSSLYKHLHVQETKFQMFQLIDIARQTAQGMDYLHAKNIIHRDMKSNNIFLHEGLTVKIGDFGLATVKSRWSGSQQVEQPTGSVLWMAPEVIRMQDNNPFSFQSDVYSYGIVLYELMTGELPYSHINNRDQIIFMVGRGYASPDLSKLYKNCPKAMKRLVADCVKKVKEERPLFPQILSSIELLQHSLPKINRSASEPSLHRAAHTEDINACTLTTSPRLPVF

Consider `Cc1cccc(Cn2nc(C)c3c(NC(=O)c4csc5c(N)ncnc45)cccc32)n1`, for which the inhibition was -3% in data set [1], above 60% in data set [3], 27% in data set [4] and 56% in data set [7]. In data set [2], this molecule returned an exposure AUC(0-t) at 7 h of 3370 ng·h/mL. In data set [5], this molecule had a half-life of 2.6 h. This molecule showed an IC50 in data set [6] above 20 µM.
